Measured values as given in ChEMBL document CHEMBL2157902, “Modified tetrahalogenated benzimidazoles with CK2 inhibitory activity are active against human prostate cancer cells LNCaP in vitro” (Bioorg Med Chem, 2012).
The source made the active and inactive calls. The rule behind the calls is not given here.

How the values were obtained:
[1] = test system: LNCaP; assay: Induction of apoptosis in human LNCAP cells assessed as PARP cleavage at 20 uM after 24 hrs by Western blot analysis; assay type: functional, cell-based
How it was run: (§1)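 LNCaP cells treated 24 h at 10 or 20 µM, then lysed in RIPA buffer with protease inhibitors and protein measured by Bradford. Extracts (150 µg) run on 7.5% SDS-PAGE and tank-blotted to PVDF. Probed overnight at 4 °C with polyclonal rabbit anti-PARP (1:1000), detected with peroxidase anti-rabbit and chemiluminescence. Full-length and 85 kDa fragment scored.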

[2] = test system: LNCaP; assay: Antiproliferative activity against human LNCAP cells after 24 by MTT assay; assay type: functional; conditions: read-out: LD50 (the source's name)
How it was run: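 LNCaP cells were grown in RPMI1640 with 10% FBS at 37 °C under 5% CO2, and 2 × 10^4 cells/well were seeded the day before. Cells were treated with 3–10 µM for 24 h. MTT (5 mg/ml) was then added for 1 h, cells were lysed, and absorbance was read at 595 nm. Viability was expressed as % of DMSO control. LD50 was calculated by curve fitting, mean of ≥3 independent experiments.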

[3] = test system: LNCaP; assay: Antiproliferative activity against human LNCAP cells after 24 to 48 hrs by MTT assay; assay type: functional; conditions: read-out: LD50 (the source's name)
How it was run: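 LNCaP cells were grown in RPMI1640 with 10% FBS at 37 °C under 5% CO2, and 2 × 10^4 cells/well were seeded the day before treatment. Cells were exposed to 10 or 20 compound for 24 and 48 h. MTT (5 mg/ml) was then added for 1 h, cells were lysed, and A595 was read. Viable cells were expressed as % of DMSO-treated control, mean of ≥3 independent experiments.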

[4] = Inhibition of rat liver CK2 using RRRADDSDDDDD as substrate
[5] = test system: LNCaP; assay: Induction of apoptosis in human LNCAP cells assessed as PARP cleavage at 10 uM after 24 hrs by Western blot analysis; assay type: functional, cell-based; how it was run: as §1
[6] = test system: LNCaP; assay: Antiproliferative activity against human LNCAP cells assessed as decrease in cell viability at 20 uM after 48 hrs by MTT assay; assay type: functional
How it was run: (§2)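 LNCaP cells grown in RPMI1640 with 10% FBS at 37 °C, 5% CO2. Seeded at 2 × 10^4 cells/500 µl in 24-well plates the day before treatment, then exposed to 10 or 20 µM for 24 or 48 h. MTT was added for a further 1 h, cells lysed and A595 read. Viability given as % of DMSO-treated control. Mean of at least three independent experiments.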

[7] = test system: LNCaP; assay: Antiproliferative activity against human LNCAP cells assessed as decrease in cell viability at 10 uM after 48 hrs by MTT assay; assay type: functional; how it was run: as §2
[8] = Inhibition of CK2
[9] = test system: LNCaP; assay: Induction of apoptosis in human LNCAP cells assessed as PARP cleavage after 24 hrs by Western blot analysis; assay type: functional, cell-based; how it was run: as §1
[10] = test system: LNCaP; assay: Antiproliferative activity against human LNCAP cells assessed as decrease in cell viability at 10 to 20 uM after 24 to 48 hrs by MTT assay; assay type: functional, cell-based; how it was run: as §2

SMILES | Activity [1] | CC50 [2] | CC50 [3] | Activity [5] | other results
CN(C)CCNc1nc2c(Br)c(Br)c(Br)c(Br)c2[nH]1 | Active | 9.37 µM | < 10 µM | – | Ki [4]: 0.16 µM
Cn1c(NCCN)nc2c(Br)c(Br)c(Br)c(Br)c21 | inactive | – | < 10 µM | inactive | –
NCCCCNc1nc2c(Br)c(Br)c(Br)c(Br)c2[nH]1 | inactive | – | < 10 µM | inactive | Activity [6]: 20%; Activity [7]: 20%
CN(C)c1nc2c(Br)c(Br)c(Br)c(Br)c2[nH]1 | – | – | – | – | Ki [8]: 0.04 µM
NCCNc1nc2c(I)c(I)c(I)c(I)c2[nH]1 | Active | – | < 10 µM | – | –
NCCNc1nc2c(Br)c(Br)c(Br)c(Br)c2[nH]1 | Active | 7.22 µM | < 10 µM | Active | Activity [9]: Dose-dependent effect
Ic1c(I)c(I)c2[nH]cnc2c1I | Active | – | – | – | Activity [6]: 20%; Activity [7]: 20%
Cn1c(NCCN)nc2c(I)c(I)c(I)c(I)c21 | inactive | 4.75 µM | < 10 µM | inactive | –
Brc1c(Br)c(Br)c2[nH]cnc2c1Br | Active | – | – | – | Activity [6]: 20%; Activity [7]: 20%
NCCCNc1nc2c(Br)c(Br)c(Br)c(Br)c2[nH]1 | Active | – | < 10 µM | – | –
CN(C)CCNc1nc2c(I)c(I)c(I)c(I)c2[nH]1 | Active | 7.37 µM | < 10 µM | – | –
O=C(O)CCCSc1nc2c(Br)c(Br)c(Br)c(Br)c2[nH]1 | – | – | – | inactive | Activity [10]: inactive; IC50 [8]: 0.27 µM
CN(C)c1nc2c(Br)c(Br)c(Br)c(Br)c2n1CC(=O)O | – | – | – | inactive | Activity [10]: inactive; Ki [4]: 0.25 µM; IC50 [8]: 0.27 µM
